# Test results reported in ChEMBL document CHEMBL3526062, “Role of human UDP-glucuronosyltransferases in the biotransformation of the triazoloacridinone and imidazoacridinone antitumor agents C-1305 and C-1311: highly selective substrates for UGT1A10” (Drug Metab Dispos, 2012).
# Assays:
# Assay type in all cases: ADME
# [1] = Drug metabolism in human small intestine microsomes assessed as glucuronidation activity at 0.1 mM for 60 mins in presence of 3 mM UDP-GlcUA; settings: 1 h, 100 µM
# In short: (§1)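 Microsomes from single donors (20 μg protein) incubated with 0.1 mM substrate and 3 mM UDP-GlcUA for 60 min at 37°C in Tris-HCl pH 7.4 buffer with 5 mM MgCl2, 5 mM saccharolactone and 2% DMSO. Glucuronide measured by HPLC; donor data summarized as box-and-whisker plots.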
# [2] = Drug metabolism in human stomach microsomes assessed as glucuronidation activity at 0.1 mM for 60 mins in presence of 3 mM UDP-GlcUA; settings: 1 h, 100 µM; in short: as §1
# [3] = Drug metabolism in human ileum microsomes assessed as glucuronidation activity at 0.1 mM for 60 mins in presence of 3 mM UDP-GlcUA; settings: 1 h, 100 µM; in short: as §1
# [4] = biological target: T1, UDP-glucuronosyltransferase 1A3 (Homo sapiens, UniProt P35503); test: Activity of human recombinant UGT1A3 expressed in baculovirus-infected Sf9 cells assessed as glucuronidation activity per mg of protein at 100 to 200 uM after 60 mins in presence of 3 mM UDP-GlcUA; settings: sf9, 1 h
# T1 sequence (P35503 whole entry): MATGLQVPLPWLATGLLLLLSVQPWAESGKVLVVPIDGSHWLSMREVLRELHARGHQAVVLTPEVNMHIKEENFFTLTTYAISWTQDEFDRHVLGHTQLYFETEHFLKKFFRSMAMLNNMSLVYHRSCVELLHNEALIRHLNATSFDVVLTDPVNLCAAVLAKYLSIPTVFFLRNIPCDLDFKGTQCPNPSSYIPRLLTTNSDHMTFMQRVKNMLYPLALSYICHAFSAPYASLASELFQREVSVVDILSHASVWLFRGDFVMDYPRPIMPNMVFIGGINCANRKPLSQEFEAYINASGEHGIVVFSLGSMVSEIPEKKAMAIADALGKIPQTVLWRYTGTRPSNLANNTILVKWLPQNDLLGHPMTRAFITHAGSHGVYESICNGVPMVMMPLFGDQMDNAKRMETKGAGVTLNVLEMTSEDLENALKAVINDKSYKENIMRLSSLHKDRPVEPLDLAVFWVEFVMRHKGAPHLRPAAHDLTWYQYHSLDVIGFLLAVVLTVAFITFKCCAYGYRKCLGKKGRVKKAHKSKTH
# In short: (§2)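 Screening: 5 μg recombinant UGT protein (His-tag levels normalized) in Tris-HCl pH 7.4, 5 mM MgCl2, 5 mM saccharolactone, 2% DMSO to permeabilize membranes. Substrate at 100 or 200 μM, added in water. Started with 3 mM UDP-GlcUA, 60 min at 37°C, stopped with ethanol, then centrifuged. Glucuronide quantified by reversed-phase C18 HPLC against the substrate response; triplicates.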
# [5] = biological target: T2, UDP-glucuronosyltransferase 1A9 (Homo sapiens, UniProt O60656); test: Activity of human recombinant UGT1A9 expressed in baculovirus-infected Sf9 cells assessed as glucuronidation activity per mg of protein at 100 to 200 uM after 60 mins in presence of 3 mM UDP-GlcUA; settings: sf9, 1 h; in short: as §2
# T2 sequence (O60656 whole entry): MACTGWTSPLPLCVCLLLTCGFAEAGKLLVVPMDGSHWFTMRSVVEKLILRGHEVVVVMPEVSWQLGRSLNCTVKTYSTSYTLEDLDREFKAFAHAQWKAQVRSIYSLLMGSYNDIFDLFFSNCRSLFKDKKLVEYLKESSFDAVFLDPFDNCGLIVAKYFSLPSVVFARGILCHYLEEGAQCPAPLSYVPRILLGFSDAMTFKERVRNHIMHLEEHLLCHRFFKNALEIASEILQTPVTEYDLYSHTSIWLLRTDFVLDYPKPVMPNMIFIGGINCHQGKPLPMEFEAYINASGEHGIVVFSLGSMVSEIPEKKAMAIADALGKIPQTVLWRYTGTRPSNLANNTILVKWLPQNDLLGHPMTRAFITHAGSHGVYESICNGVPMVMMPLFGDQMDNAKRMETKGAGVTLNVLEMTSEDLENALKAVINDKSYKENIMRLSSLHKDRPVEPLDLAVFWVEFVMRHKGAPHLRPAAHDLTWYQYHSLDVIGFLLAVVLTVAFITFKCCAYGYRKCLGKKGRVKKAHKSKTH
# [6] = biological target: T2, UDP-glucuronosyltransferase 1A9; test: Inhibition of human recombinant UGT1A9 activity expressed in baculovirus-infected Sf9 cells
# [7] = Drug metabolism in human liver microsomes assessed as glucuronidation after 60 mins by Michaelis-Menten equation in presence of 3 mM UDP-GlcUA
# In short: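 Recombinant UGT membrane protein (5 μg; His-tagged UGT1A levels normalized by anti-His Western blot) or single-donor microsomes (20 μg) incubated with substrate 5–1000 μM and 3 mM UDP-GlcUA in […] pH 7.4, 5 mM MgCl2, 5 mM saccharolactone, 2% DMSO, 60 min, 37°C. Ethanol stop, centrifuged, HPLC-UV. Initial velocities fitted to Michaelis-Menten, Hill or substrate-inhibition models; three determinations.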
# [8] = biological target: T3, UDP-glucuronosyltransferase 1A1 (Homo sapiens, UniProt P22309); test: Activity of human recombinant UGT1A1 expressed in baculovirus-infected Sf9 cells assessed as glucuronidation activity per mg of protein at 100 to 200 uM after 60 mins in presence of 3 mM UDP-GlcUA; settings: sf9, 1 h; in short: as §2
# T3 sequence (P22309 whole entry): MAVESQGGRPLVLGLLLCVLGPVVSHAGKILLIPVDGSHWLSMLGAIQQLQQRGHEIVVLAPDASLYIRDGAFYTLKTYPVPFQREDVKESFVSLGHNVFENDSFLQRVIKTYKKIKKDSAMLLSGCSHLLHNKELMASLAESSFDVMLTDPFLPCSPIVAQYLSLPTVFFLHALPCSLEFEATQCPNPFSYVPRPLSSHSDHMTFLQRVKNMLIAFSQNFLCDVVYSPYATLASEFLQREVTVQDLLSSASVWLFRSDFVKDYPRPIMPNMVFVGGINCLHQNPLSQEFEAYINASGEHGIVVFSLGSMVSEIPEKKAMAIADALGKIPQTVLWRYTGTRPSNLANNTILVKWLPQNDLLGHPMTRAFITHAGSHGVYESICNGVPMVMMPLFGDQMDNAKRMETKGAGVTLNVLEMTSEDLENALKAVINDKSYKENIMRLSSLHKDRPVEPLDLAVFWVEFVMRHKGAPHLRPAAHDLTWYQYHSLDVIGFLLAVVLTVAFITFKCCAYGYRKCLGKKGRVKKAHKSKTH
# [9] = Drug metabolism in human jejunum microsomes assessed as glucuronidation activity at 0.1 mM for 60 mins in presence of 3 mM UDP-GlcUA; settings: 1 h, 100 µM; in short: as §1
# Liver microsome = test: Drug metabolism in human liver microsomes assessed as glucuronidation activity at 0.2 mM for 60 mins by ESI-MS analysis in presence of 3 mM UDP-GlcUA; settings: 1 h, 200 µM
# In short: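 Single-donor liver or intestinal microsomes (20 μg total protein) incubated with 0.2 mM substrate and 3 mM UDP-GlcUA for 60 min at 37°C in Tris-HCl pH 7.4, MgCl2, saccharolactone, 2% DMSO. Ethanol stop, centrifuged, HPLC analysis; triplicates.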
Compound,Drug metabolism [1],Drug metabolism [2],Drug metabolism [3],Drug metabolism [4] [nmol/min/mg],Drug metabolism [5] [nmol/min/mg],Ki [6] [µM],Km at 1 h [7] [µM],Drug metabolism [8] [nmol/min/mg],Drug metabolism [9],Drug metabolism (Liver microsome)
CN(C)CCCNc1ccc2nnn3c4ccc(O)cc4c(=O)c1c23,metabolite_detected,metabolite_detected,metabolite_detected,< 0.1,0.2,1650,71.3,< 0.1,metabolite_detected,metabolite_detected
CCN(CC)CCNc1ccc2ncn3c4ccc(O)cc4c(=O)c1c23 [C-1311],metabolite_detected,metabolite_detected,metabolite_detected,< 0.1,0.2,958,39.3,< 0.1,metabolite_detected,metabolite_detected
